Values after ≈ are worked out from the molar mass of the structure shown.
Assays:
Format in all cases: functional, organism-based
Meloidogyne incognita [1] = assay: Nematicidal activity against Meloidogyne incognita J2 (root-knot nematode) larvae immersed in compound solution for 24 hr assessed as reduction in larval motility
Method in brief: (§1)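 J2 hatched at 28 °C in modified Baermann funnels from eggs extracted from roots with sodium hypochlorite. Ethanol stocks were diluted in water with Tween-20 (final ethanol ≤1%, Tween-20 ≤0.3% v/v), with water and solvent controls. Fifteen J2 per well, covered, dark, 28 °C. Motile/immotile scored microscopically. Control-corrected (Schneider-Orelli), six replicates, run twice. EC50 from log-logistic regression.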

Meloidogyne incognita [2] = assay: Nematicidal activity against Meloidogyne incognita J2 (root-knot nematode) larvae immersed in compound solution for 48 hr assessed as reduction in larval motility; method in brief: as §1
Meloidogyne incognita [3] = assay: Nematicidal activity against Meloidogyne incognita J2 (root-knot nematode) larvae immersed in compound solution for 96 hr assessed as reduction in larval motility; method in brief: as §1
Meloidogyne javanica = assay: Nematicidal activity against Meloidogyne javanica J2 (root-knot nematode) larvae immersed in compound solution for 48 hr assessed as reduction in larval motility

Row | Compound | EC50 (Meloidogyne incognita [1]) | EC50 (Meloidogyne incognita [2]) | EC50 (Meloidogyne incognita [3]) | EC50 (Meloidogyne javanica)
1 | Cc1ccc(C(C)C)cc1 [P-CYMENE] | > 1720 µg/mL | > 1720 µg/mL | > 1720 µg/mL | –
2 | C=CC(C)(O)CCC=C(C)C (stereo unspecified) [LINALOOL] | 862 µg/mL (≈ 5590 µM) | 707 µg/mL (≈ 4580 µM) | 284 µg/mL (≈ 1840 µM) | –
3 | CC(C)=C1CC[C@@H](C)CC1=O [PULEGONE] | 150 µg/mL (≈ 985 µM) | < 117 µg/mL | < 117 µg/mL | 0.205 uL/ml
4 | C=CCc1ccc(O)c(OC)c1 [EUGENOL] | 256 µg/mL (≈ 1560 µM) | 192 µg/mL (≈ 1170 µM) | < 133 µg/mL | –
5 | CC1=CCC(O)(C(C)C)CC1 (stereo unspecified) [TERPINEOL] | 392 µg/mL (≈ 2540 µM) | 290 µg/mL (≈ 1880 µM) | 168 µg/mL (≈ 1090 µM) | –
6 | CC(C)=CCC/C(C)=C/CO [GERANIOL] | 237 µg/mL (≈ 1540 µM) | 158 µg/mL (≈ 1020 µM) | 105 µg/mL (≈ 681 µM) | –
7 | Cc1ccc(C(C)C)c(O)c1 [THYMOL] | 390 µg/mL (≈ 2600 µM) | 280 µg/mL (≈ 1860 µM) | 160 µg/mL (≈ 1070 µM) | –
8 | C=C(C)[C@@H]1CC=C(C)C(=O)C1 [L-CARVONE] | 115 µg/mL (≈ 766 µM) | < 120 µg/mL | < 120 µg/mL | –
9 | C=C(C)[C@H]1CC=C(C)CC1 [D-LIMONENE] | > 1680 µg/mL | > 1680 µg/mL | > 1680 µg/mL | –
10 | CC12CCC(CC1)C(C)(C)O2 [EUCALYPTOL] | > 1840 µg/mL | > 1840 µg/mL | 1600 µg/mL (≈ 10400 µM) | –
11 | C/C=C/c1ccc(OC)cc1 [ANETHOLE] | 170 µg/mL (≈ 1150 µM) | 140 µg/mL (≈ 945 µM) | 124 µg/mL (≈ 837 µM) | –
12 | C=C1CC/C=C(\C)CC[C@@H]2[C@@H]1CC2(C)C [BETA-CARYOPHYLLENE] | > 1800 µg/mL | 433 µg/mL (≈ 2120 µM) | 307 µg/mL (≈ 1500 µM) | –
13 | Cc1ccc(C(C)C)cc1O [CARVACROL] | 264 µg/mL (≈ 1760 µM) | 176 µg/mL (≈ 1170 µM) | 117 µg/mL (≈ 779 µM) | 0.128 uL/ml

From ChEMBL document CHEMBL3045047, “Phytochemistry and nematicidal activity of the essential oils from 8 Greek Lamiaceae aromatic plants and 13 terpene components” (J Agric Food Chem, 2010)
